Test results reported in ChEMBL document CHEMBL1914380, “Polyalkoxybenzenes from plants. 5. Parsley seed extract in synthesis of azapodophyllotoxins featuring strong tubulin destabilizing activity in the sea urchin embryo and cell culture assays” (J Med Chem, 2011).
Calls of active or inactive are those of the source. The rule behind the calls is not given here.

Experiments:
Paracentrotus lividus [1] = assay: Antimitotic activity against Paracentrotus lividus embryo assessed as embryo spinning treated 10 to 25 mins post fertilization followed by 45 to 60 mins before the first mitotic cycle completion by sea urchin embryo assay; assay type: functional
A549 [2] = assay: Inhibition of microtubule polymerization in human A549 cells assessed as total disruption of interphase microtubule network at 0.5 uM after 8 hrs by immunofluorescence microscopy; assay type: cell-based
Outline: (§1)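 A549 cells incubated 8 h with compound at 0.1, 0.5, 1 and 5 μM; DMSO vehicle as negative control. Microtubules labelled by indirect immunofluorescence and examined by fluorescence microscopy. Value is the concentration giving total interphase microtubule disassembly, from three independent experiments.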

A549 [3] = assay: Inhibition of microtubule polymerization in human A549 cells assessed as total disruption of interphase microtubule network at 0.1 uM after 8 hrs by immunofluorescence microscopy; assay type: cell-based; outline: as §1
A549 [4] = assay: Inhibition of microtubule polymerization in human A549 cells assessed as total disruption of interphase microtubule network at 1 uM after 8 hrs by immunofluorescence microscopy; assay type: cell-based; outline: as §1
A549 [5] = assay: Cell cycle arrest in human A549 cells assessed as accumulation of cells in G2/M phase after 24 hrs by propidium iodide staining-based flow cytometry; assay type: functional; conditions: A549, 24 h
A549 [6] = assay: Cytotoxicity against human A549 cells assessed as cell viability after 24 hrs by MTT assay; assay type: functional, cell-based; conditions: A549, 24 h
Outline: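 A549 human lung carcinoma cells; growth inhibition measured by MTT assay. IC50 derived from dose-response curves, mean ± SD of three independent experiments.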

Paracentrotus lividus [7] = assay: Antimitotic activity against Paracentrotus lividus embryo assessed as cleavage alteration treated 10 to 25 mins post fertilization followed by 45 to 60 mins before the first mitotic cycle completion by sea urchin embryo assay; assay type: functional
A549 [8] = assay: Inhibition of microtubule polymerization in human A549 cells assessed as total disruption of interphase microtubule network at 5 uM after 8 hrs by immunofluorescence microscopy; assay type: cell-based; outline: as §1
Paracentrotus lividus [9] = assay: Antimitotic activity against Paracentrotus lividus embryo assessed as cleavage arrest treated 10 to 25 mins post fertilization followed by 45 to 60 mins before the first mitotic cycle completion by sea urchin embryo assay; assay type: functional
A549 [10] = assay: Inhibition of microtubule polymerization in human A549 cells assessed as total disruption of interphase microtubule network at > 5 uM after 8 hrs by immunofluorescence microscopy; assay type: cell-based
P388 = assay: Cytotoxicity against mouse P388 cells assessed as cell viability after 48 hrs by trypan blue exclusion assay; assay type: functional, cell-based; conditions: P388, 48 h
Paracentrotus lividus [11] = assay: Antimitotic activity against Paracentrotus lividus embryo assessed as cleavage alteration up to 4 uM […] followed by 45 to 60 mins before the first mitotic cycle completion by sea urchin embryo assay; assay type: functional, organism-based
Paracentrotus lividus [12] = assay: Antimitotic activity against Paracentrotus lividus embryo assessed as embryo spinning up to 4 uM […] followed by 45 to 60 mins before the first mitotic cycle completion by sea urchin embryo assay; assay type: functional, organism-based
Paracentrotus lividus [13] = assay: Antimitotic activity against Paracentrotus lividus embryo assessed as cleavage arrest up to 4 uM […] followed by 45 to 60 mins before the first mitotic cycle completion by sea urchin embryo assay; assay type: functional, organism-based
A549 [14] = assay: Induction of apoptosis in human A549 cells assessed as necrotic cells at 10 to 100 nM after 48 hrs by annexin-V FITC/7-ADD staining-based flow cytometric analysis; assay type: functional, cell-based
A549 [15] = assay: Induction of apoptosis in human A549 cells assessed as late apoptotic cells at 10 to 100 nM after 48 hrs by annexin-V FITC/7-ADD staining-based flow cytometric analysis; assay type: functional, cell-based
A549 [16] = assay: Induction of apoptosis in human A549 cells assessed as early apoptotic cells at 10 to 100 nM after 48 hrs by annexin-V FITC/7-ADD staining-based flow cytometric analysis; assay type: functional, cell-based

Compound | EC (Paracentrotus lividus [1]) [nM] | IC50 (A549 [6]) [nM] | EC (Paracentrotus lividus [7]) [nM] | EC (Paracentrotus lividus [9]) [nM] | other results
COc1cc(C2C3=C(COC3=O)Nc3cc4c(cc32)OCCO4)cc2c1OCO2 (stereo not drawn) | 100 | 64.7 | 5 | 50 | inhibition (A549 [2]): Active; inhibition (A549 [3]): Active; inhibition (A549 [4]): Active; EC50 (A549 [5]): 119 nM; inhibition (A549 [8]): Active
COc1c(C2C3=C(COC3=O)Nc3cc4c(cc32)OCO4)cc2c(c1OC)OCO2 (stereo not drawn) | 4000 | – | 100 | 500 | –
COc1cc(C2C3=C(COC3=O)Nc3cc4c(c(OC)c32)OCO4)cc2c1OCO2 (stereo not drawn) | 2000 | 298 | 50 | 500 | inhibition (A549 [10]): Active
COc1ccc(C2C3=C(COC3=O)Nc3cc4c(cc32)OCO4)cc1OC (stereo not drawn) | 2000 | 596 | 5 | 100 | inhibition (A549 [2]): Active; IC50 (P388): 131 nM; inhibition (A549 [3]): Active; inhibition (A549 [4]): Active; EC50 (A549 [5]): 230 nM; inhibition (A549 [8]): Active
COc1ccc(C2C3=C(O)OCC3=Nc3cc4c(cc32)OCO4)cc1 (stereo not drawn) | 2000 | > 3200 | 50 | 200 | –
COc1cc(C2C3=C(COC3=O)Nc3cc4c(cc32)OCO4)c(OC)c(OC)c1OC (stereo not drawn) | >10000 | 299 | 1000 | 4000 | inhibition (A549 [2]): Active; inhibition (A549 [3]): Active; inhibition (A549 [4]): Active; inhibition (A549 [8]): Active
COc1cc(C2C3=C(COC3=O)Nc3cc4c(cc32)OCO4)c(OC)c2c1OCO2 (stereo not drawn) | >5000 | – | 1000 | 2000 | –
COc1cc(OC)cc(C2C3=C(COC3=O)Nc3cc(OC)ccc32)c1 (stereo not drawn) | 200 | – | 2 | 10 | –
OC1=C2C(=Nc3cc4c(cc3C2c2ccccc2)OCO4)CO1 (stereo not drawn) | 100 | 63 | 5 | 20 | –
COc1cc(C2C3=C(COC3=O)Nc3cn(C)nc32)c(OC)c2c1OCO2 (stereo not drawn) | – | – | – | – | Activity (Paracentrotus lividus [11]): inactive; Activity (Paracentrotus lividus [12]): inactive; Activity (Paracentrotus lividus [13]): inactive
COc1cc(C2C3=C(COC3=O)Nc3[nH]nc(C)c32)cc(OC)c1OC (stereo not drawn) | – | – | – | – | Activity (Paracentrotus lividus [11]): inactive; Activity (Paracentrotus lividus [12]): inactive; Activity (Paracentrotus lividus [13]): inactive
COc1c(C2C3=C(COC3=O)Nc3cn(C)nc32)cc2c(c1OC)OCO2 (stereo not drawn) | – | – | – | – | Activity (Paracentrotus lividus [11]): inactive; Activity (Paracentrotus lividus [12]): inactive; Activity (Paracentrotus lividus [13]): inactive
COc1c(C2C3=C(COC3=O)Nc3[nH]nc(C)c32)cc2c(c1OC)OCO2 (stereo not drawn) | – | – | – | – | Activity (Paracentrotus lividus [11]): inactive; Activity (Paracentrotus lividus [12]): inactive; Activity (Paracentrotus lividus [13]): inactive
COc1cc(C2C3=C(COC3=O)Nc3ccccc32)cc2c1OCO2 (stereo not drawn) | 2000 | 534 | 20 | 200 | inhibition (A549 [10]): Active
COc1cc(C2C3=C(COC3=O)Nc3cc4c(cc32)CCC4)cc2c1OCO2 (stereo not drawn) | 50 | 264 | 2 | 20 | inhibition (A549 [2]): Active; inhibition (A549 [3]): Active; inhibition (A549 [4]): Active; inhibition (A549 [8]): Active
COc1cc(C2C3=C(COC3=O)Nc3cn(C)nc32)cc2c1OCO2 (stereo not drawn) | – | – | – | – | Activity (Paracentrotus lividus [11]): inactive; Activity (Paracentrotus lividus [12]): inactive; Activity (Paracentrotus lividus [13]): inactive
COc1cc([C@H]2C3=C(COC3=O)Nc3cc4c(cc32)OCO4)cc2c1OCO2 | – | – | 5 | 50 | –
COc1cc(-c2c3c(nc4cc5c(cc24)CCC5)COC3=O)cc2c1OCO2 | >5000 | – | 100 | 1000 | –

Compound | EC (Paracentrotus lividus [1]) [nM] | IC50 (A549 [6]) [nM] | EC (Paracentrotus lividus [7]) [nM] | EC (Paracentrotus lividus [9]) [nM] | other results
O=C1OCC2=C1C(c1ccc3c(c1)OCO3)c1c(ccc3ccccc13)N2 (stereo not drawn) | >4000 | – | >4000 | >4000 | –
COc1ccc(C2C3=C(COC3=O)Nc3cc4c(c(OC)c32)OCO4)cc1 (stereo not drawn) | >2000 | – | 2000 | >2000 | –
COc1ccc2c(c1)C(c1cc(OC)c3c(c1)OCO3)C1=C(COC1=O)N2 (stereo not drawn) | 500 | 282 | 10 | 50 | inhibition (A549 [2]): Active; inhibition (A549 [3]): Active; inhibition (A549 [4]): Active; inhibition (A549 [8]): Active
OC1=C2C(=Nc3cc4c(cc3C2c2ccc3c(c2)OCO3)OCO4)CO1 (stereo not drawn) | 200 | – | 10 | 50 | –
COc1cc(C2C3=C(COC3=O)Nc3c2ccc2c3CCCC2)cc2c1OCO2 (stereo not drawn) | 100 | 159 | 5 | 50 | –
COc1cc(-c2c3c(nc4c5c(ccc24)CCCC5)COC3=O)cc2c1OCO2 | 5000 | – | 200 | 2000 | –
COc1cc([C@@H]2C3=C(COC3=O)Nc3cc4c(cc32)OCO4)cc2c1OCO2 | 50 | – | 50 | 200 | –
COc1cc(C2C3=C(COC3=O)Nc3[nH]nc(C)c32)c(OC)c2c1OCO2 (stereo not drawn) | – | – | – | – | Activity (Paracentrotus lividus [11]): inactive; Activity (Paracentrotus lividus [12]): inactive; Activity (Paracentrotus lividus [13]): inactive
COc1cc(C2C3=C(COC3=O)Nc3cn(C)nc32)cc(OC)c1OC (stereo not drawn) | – | – | – | – | Activity (Paracentrotus lividus [11]): inactive; Activity (Paracentrotus lividus [12]): inactive; Activity (Paracentrotus lividus [13]): inactive
COc1cc(C2C3=C(O)OCC3=Nc3cc4c(cc32)OCCO4)cc(OC)c1OC (stereo not drawn) | 1000 | 9.2 | 200 | 1000 | inhibition (A549 [2]): Active; inhibition (A549 [3]): Active; inhibition (A549 [4]): Active; inhibition (A549 [8]): Active
COc1cc(C2C3=C(COC3=O)Nc3cc4c(c(OC)c32)OCO4)cc(OC)c1OC (stereo not drawn) | >2000 | 291 | 2000 | >2000 | inhibition (A549 [2]): Active; inhibition (A549 [3]): Active; inhibition (A549 [4]): Active; inhibition (A549 [8]): Active
COc1cc(C2C3=C(COC3=O)Nc3cc4c(cc32)OCO4)cc(OC)c1OC (stereo not drawn) | 2000 | 2.71 | 50 | 500 | Activity (A549 [14]): Active; inhibition (A549 [2]): Active; inhibition (A549 [3]): Active; Activity (A549 [15]): inactive; inhibition (A549 [4]): Active; Activity (A549 [16]): Active; EC50 (A549 [5]): 16.2 nM; inhibition (A549 [8]): Active
COc1ccc(C2C3=C(COC3=O)Nc3[nH]ncc32)cc1 (stereo not drawn) | – | – | – | – | Activity (Paracentrotus lividus [11]): inactive; Activity (Paracentrotus lividus [12]): inactive; Activity (Paracentrotus lividus [13]): inactive
COc1cc(C2C3=C(COC3=O)Nc3[nH]ncc32)cc(OC)c1OC (stereo not drawn) | – | – | – | – | Activity (Paracentrotus lividus [11]): inactive; Activity (Paracentrotus lividus [12]): inactive; Activity (Paracentrotus lividus [13]): inactive
COC(=O)Nc1nc2cc(C(=O)c3cccs3)ccc2[nH]1 | – | – | – | – | Activity (A549 [14]): Active; Activity (A549 [15]): inactive; Activity (A549 [16]): Active
COc1cccc(C2C3=C(O)OCC3=Nc3cc4c(cc32)OCO4)c1 (stereo not drawn) | 100 | – | 5 | 20 | –
COc1cc(-c2c3c(nc4c5c(ccc24)CCC5)COC3=O)cc2c1OCO2 | >5000 | – | 100 | >4000 | –
